{"source": "ChEMBL document CHEMBL2321684", "about": "“Novel hybrids of optically active ring-opened 3-n-butylphthalide derivative and isosorbide as potential anti-ischemic stroke agents” (J Med Chem, 2013)", "key": {"Rattus norvegicus [1]": {"system": "Rattus norvegicus", "experiment": "Antiischemic activity in Sprague-Dawley rat assessed as reduction in middle cerebral artery occlusion-induced inflammatory infiltrates in brain at 80 mg/kg administered via gavage for 7 days prior to middle cerebral artery occlusion-challenge measured after 24 hrs by microscopic analysis", "type": "functional, organism-based", "set-up": "dose 80 mg/kg", "method_in_brief": "(§1)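 Male SD rats (280−320 g), n = 12 per group, dosed by gavage daily for 7 days in 0.5% CMC-Na vehicle. Sham animals received vehicle only. Two hours after the last dose, rats were anesthetized with chloral hydrate (300 mg/kg ip) and given MCAO for 2 h, then reperfused. Body temperature was held at 37 °C. All endpoints were read at 24 h post reperfusion.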"}, "Rattus norvegicus [2]": {"system": "Rattus norvegicus", "experiment": "Antiischemic activity in Sprague-Dawley rat assessed as reduction in middle cerebral artery occlusion-induced abnormal changes in brain at 80 mg/kg administered via gavage for 7 days prior to middle cerebral artery occlusion-challenge measured after 24 hrs by microscopic analysis", "type": "functional, organism-based", "set-up": "dose 80 mg/kg", "method_in_brief": "as §1"}, "Rattus norvegicus [3]": {"system": "Rattus norvegicus", "experiment": "Antiischemic activity in Sprague-Dawley rat assessed as reduction in middle cerebral artery occlusion-induced necrosis in neurons at 80 mg/kg administered via gavage for 7 days prior to middle cerebral artery occlusion-challenge measured after 24 hrs by microscopic analysis", "type": "functional, organism-based", "set-up": "dose 80 mg/kg", "method_in_brief": "as §1"}, "Rattus norvegicus [4]": {"system": "Rattus norvegicus", "experiment": "Antiischemic activity in Sprague-Dawley rat assessed as reduction in middle cerebral artery occlusion-induced water content in brain at 340 mg/kg administered via gavage for 7 days prior to middle cerebral artery occlusion-challenge measured after 24 hrs relative to control", "type": "functional, organism-based", "set-up": "dose 340 mg/kg", "method_in_brief": "as §1"}, "Rattus norvegicus [5]": {"system": "Rattus norvegicus", "experiment": "Antiischemic activity in Sprague-Dawley rat assessed as reduction in middle cerebral artery occlusion-induced water content in brain at 80 mg/kg administered via gavage for 7 days prior to middle cerebral artery occlusion-challenge measured after 24 hrs relative to control", "type": "functional, organism-based", "set-up": "dose 80 mg/kg", "method_in_brief": "as §1"}, "Rattus norvegicus [6]": {"system": "Rattus norvegicus", "experiment": "Antiischemic activity in Sprague-Dawley rat assessed as reduction in middle cerebral artery occlusion-induced neurological deficit scores at 340 mg/kg administered via gavage for 7 days prior to middle cerebral artery occlusion-challenge measured after 24 hrs relative to control", "type": "functional, organism-based", "set-up": "dose 340 mg/kg", "method_in_brief": "as §1"}, "Rattus norvegicus [7]": {"system": "Rattus norvegicus", "experiment": "Antiischemic activity in Sprague-Dawley rat assessed as reduction in middle cerebral artery occlusion-induced infarct size in brain at 80 mg/kg administered via gavage for 7 days prior to middle cerebral artery occlusion-challenge measured after 24 hrs by triphenyltetrazolium chloride assay relative to control", "type": "functional, organism-based", "set-up": "dose 80 mg/kg", "method_in_brief": "as §1"}, "[8]": {"experiment": "Plasma concentration in ICR mouse at 680 mg/kg, po after 4 hrs by HPLC analysis", "type": "ADME, organism-based", "set-up": "dose 680 mg/kg, route oral", "method_in_brief": "(§2)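 Male ICR mice (30−35 g), n = 6 per time point, were given a single 680 mg/kg gavage dose and sacrificed at 0.5, 1, 2, 4 and 8 h. Brains were rinsed, weighed and homogenized in 3 volumes of saline. Plasma and homogenate were precipitated with 3 volumes of acetonitrile.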"}, "[9]": {"experiment": "Plasma concentration in ICR mouse at 680 mg/kg, po after 8 hrs by HPLC analysis", "type": "ADME, organism-based", "set-up": "dose 680 mg/kg, route oral", "method_in_brief": "as §2"}, "[10]": {"experiment": "Plasma concentration in ICR mouse at 680 mg/kg, po after 2 hrs by HPLC analysis", "type": "ADME, organism-based", "set-up": "dose 680 mg/kg, route oral", "method_in_brief": "as §2"}, "[11]": {"experiment": "Plasma concentration in ICR mouse at 680 mg/kg, po after 1 hrs by HPLC analysis", "type": "ADME, organism-based", "set-up": "dose 680 mg/kg, route oral", "method_in_brief": "as §2"}, "[12]": {"experiment": "Plasma concentration in ICR mouse at 680 mg/kg, po after 0.5 hrs by HPLC analysis", "type": "ADME, organism-based", "set-up": "dose 680 mg/kg, route oral", "method_in_brief": "as §2"}, "[13]": {"experiment": "Biodistribution in ICR mouse brain at 680 mg/kg, po after 2 hrs by HPLC analysis", "type": "ADME, organism-based", "set-up": "dose 680 mg/kg, route oral", "settings": "read-out: Drug uptake", "method_in_brief": "as §2"}, "[14]": {"experiment": "Biodistribution in ICR mouse brain at 680 mg/kg, po after 0.5 hrs by HPLC analysis", "type": "ADME, organism-based", "set-up": "dose 680 mg/kg, route oral", "settings": "read-out: Drug uptake", "method_in_brief": "as §2"}, "[15]": {"experiment": "Biodistribution in ICR mouse brain at 680 mg/kg, po after 1 hr by HPLC analysis", "type": "ADME, organism-based", "set-up": "dose 680 mg/kg, route oral", "settings": "read-out: Drug uptake", "method_in_brief": "as §2"}, "[16]": {"experiment": "Aqueous solubility of the compound after 5 hrs by UV-spectrophotometric analysis", "type": "physicochemical", "settings": "water"}, "Rattus norvegicus [17]": {"system": "Rattus norvegicus", "experiment": "Antithrombotic activity in Sprague-Dawley rat assessed as reduction in arteriovenous shunt-induced dry thrombus weight at 340 mg/kg, administered via gavage for 7 days prior to arteriovenous shunt-challenge measured up to 15 mins relative to control", "type": "functional, organism-based", "set-up": "dose 340 mg/kg", "method_in_brief": "(§3)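 Male SD rats (250−280 g), n = 12 per group, dosed by gavage daily for 7 days in 0.5% CMC-Na. Two hours after the last dose, rats were anesthetized with chloral hydrate (300 mg/kg ip). A saline-filled 14 cm polyethylene catheter holding a 6 cm silk thread linked the left jugular vein and right carotid artery for 15 min. The thrombus was then weighed wet and dry. Results are mean ± SD, analysed by ANOVA/Tukey.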"}, "Rattus norvegicus [18]": {"system": "Rattus norvegicus", "experiment": "Antithrombotic activity in Sprague-Dawley rat assessed as reduction in arteriovenous shunt-induced wet thrombus weight at 340 mg/kg, administered via gavage for 7 days prior to arteriovenous shunt-challenge measured up to 15 mins relative to control", "type": "functional, organism-based", "set-up": "dose 340 mg/kg", "method_in_brief": "as §3"}, "Rattus norvegicus [19]": {"system": "Rattus norvegicus", "experiment": "Antithrombotic activity in Sprague-Dawley rat assessed as reduction in arteriovenous shunt-induced wet thrombus weight at 80 mg/kg, administered via gavage for 7 days prior to arteriovenous shunt-challenge measured up to 15 mins relative to control", "type": "functional, organism-based", "set-up": "dose 80 mg/kg", "method_in_brief": "as §3"}, "[20]": {"experiment": "Stability in artificial intestinal juice assessed as compound remaining at pH 6.8 after 4 hr by HPLC analysis", "type": "physicochemical", "settings": "simulated gi fluid, pH 6.8, 4 h"}, "[21]": {"experiment": "Stability in artificial intestinal juice assessed as compound remaining at pH 6.8 after 1 hr by HPLC analysis", "type": "physicochemical", "settings": "simulated gi fluid, pH 6.8, 1 h"}, "[22]": {"experiment": "Stability in artificial intestinal juice assessed as compound remaining at pH 6.8 measured immediately by HPLC analysis", "type": "physicochemical", "settings": "simulated gi fluid"}, "[23]": {"experiment": "Stability in artificial gastric juice assessed as compound remaining at pH 1.5 after 4 hr by HPLC analysis", "type": "physicochemical", "settings": "simulated gi fluid, pH 1.5, 4 h"}, "[24]": {"experiment": "Stability in artificial gastric juice assessed as compound remaining at pH 1.5 after 8 hr by HPLC analysis", "type": "physicochemical", "settings": "simulated gi fluid, pH 1.5, 8 h"}, "[25]": {"experiment": "Stability in artificial gastric juice assessed as compound remaining at pH 1.5 after 2 hr by HPLC analysis", "type": "physicochemical", "settings": "simulated gi fluid, pH 1.5, 2 h"}, "[26]": {"experiment": "Stability in artificial gastric juice assessed as compound remaining at pH 1.5 measured immediately by HPLC analysis", "type": "physicochemical", "settings": "simulated gi fluid"}, "[27]": {"experiment": "Antiplatelet aggregation activity in rabbit platelets assessed as inhibition of ADP-induced platelet aggregation at 1 mM incubated for 5 mins prior to ADP-challenge measured within 5 mins by Born's turbidimetric analysis relative to control", "type": "functional", "settings": "Oryctolagus cuniculus", "method_in_brief": "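Rabbit carotid blood was citrated (3.8%, 9:1). PRP was adjusted with PPP to 400−450 × 10⁹ platelets/L. PRP was preincubated with compound or DMSO for 5 min at 37 °C, then aggregation was induced with ADP at 10 μM. Maximum aggregation rate was recorded over 5 min using Born's turbidimetry. Inhibition % was calculated versus vehicle; n = 6, mean ± SD.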"}, "[28]": {"experiment": "Antiplatelet aggregation activity in rabbit platelets assessed as inhibition of arachidonic acid-induced platelet aggregation incubated for 5 mins prior to arachidonic acid-challenge measured within 5 mins by Born's turbidimetric analysis", "type": "functional, cell-based", "settings": "Oryctolagus cuniculus", "method_in_brief": "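Rabbit citrated PRP was adjusted to 400−450 × 10⁹ platelets/L and preincubated for 5 min at 37 °C with vehicle DMSO or compound at 0.1−1.6 mM (at least five concentrations). Aggregation was induced with arachidonic acid (0.33 mM, per the methods text). Maximum aggregation rate was recorded over 5 min by Born's turbidimetry, and IC₅₀ was derived from inhibition versus vehicle (mean ± SD).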"}}, "note": "Calls of active or inactive are those of the source. The rule behind the calls is not given here.", "data": [{"smiles": "CCCC[C@H](OC(=O)CN1CCN(C)CC1)c1ccccc1C(=O)O[C@H]1CO[C@H]2[C@@H]1OC[C@H]2OC(=O)c1ccccc1[C@H](CCCC)OC(=O)CN1CCN(C)CC1", "values": [{"measurement": "Activity", "setting": "Rattus norvegicus [1]", "result": "Active"}, {"measurement": "Activity", "setting": "Rattus norvegicus [2]", "result": "Active"}, {"measurement": "Activity", "setting": "Rattus norvegicus [3]", "result": "Active"}, {"measurement": "Activity", "setting": "Rattus norvegicus [4]", "result": "Active"}, {"measurement": "Activity", "setting": "Rattus norvegicus [5]", "result": "Active"}, {"measurement": "Activity", "setting": "Rattus norvegicus [6]", "result": "Active"}, {"measurement": "Activity", "setting": "Rattus norvegicus [7]", "result": "Active"}, {"measurement": "concentration at 4 h", "setting": "[8]", "result": 126, "unit": "ng/mL"}, {"measurement": "concentration at 8 h", "setting": "[9]", "result": 69.7, "unit": "ng/mL"}, {"measurement": "concentration at 2 h", "setting": "[10]", "result": 186, "unit": "ng/mL"}, {"measurement": "concentration at 1 h", "setting": "[11]", "result": 241, "unit": "ng/mL"}, {"measurement": "concentration at 0.5 h", "setting": "[12]", "result": 320, "unit": "ng/mL"}, {"measurement": "concentration at 2 h", "setting": "[13]", "result": 174, "unit": "ng/mL"}, {"measurement": "concentration at 0.5 h", "setting": "[14]", "result": 408, "unit": "ng/mL"}, {"measurement": "concentration at 1 h", "setting": "[15]", "result": 260, "unit": "ng/mL"}, {"measurement": "solubility at 5 h", "setting": "[16]", "result": 11.2, "unit": "mg/mL"}, {"measurement": "Activity", "setting": "Rattus norvegicus [17]", "result": "Active"}, {"measurement": "Activity", "setting": "Rattus norvegicus [18]", "result": "Active"}, {"measurement": "Activity", "setting": "Rattus norvegicus [19]", "result": "Active"}, {"measurement": "Stability", "setting": "[20]", "result": 4.89, "unit": "µM"}, {"measurement": "Stability", "setting": "[21]", "result": 4.86, "unit": "µM"}, {"measurement": "Stability", "setting": "[22]", "result": 4.97, "unit": "µM"}, {"measurement": "Stability", "setting": "[23]", "result": 4.79, "unit": "µM"}, {"measurement": "Stability", "setting": "[24]", "result": 4.96, "unit": "µM"}, {"measurement": "Stability", "setting": "[25]", "result": 5, "unit": "µM"}, {"measurement": "Stability", "setting": "[26]", "result": 4.92, "unit": "µM"}, {"measurement": "inhibition at 1000 µM", "setting": "[27]", "result": 50.1, "unit": "%"}, {"measurement": "IC50", "setting": "[28]", "result": 50, "unit": "µM"}]}]}
